Data published in ChEMBL document CHEMBL3352386, “Development of chiral praziquantel analogues as potential drug candidates with activity to juvenile Schistosoma japonicum” (2014).

Legend:
[1] = tested on: Schistosoma japonicum; test: Antischistosomal activity against juvenile Schistosoma japonicum infected in ICR Kunming mouse assessed as worm reduction at 200 mg/kg, po for 5 days beginning on day 14 after infection (reference value: 0%)
[2] = tested on: Schistosoma japonicum; test: Antischistosomal activity against adult Schistosoma japonicum assessed as vitality reduction at 50 uM after 24 hrs (reference value: 0%); type: functional
[3] = tested on: Schistosoma japonicum; test: Antischistosomal activity against adult Schistosoma japonicum assessed as vitality reduction at 100 uM after 72 hrs (reference value: 0%); type: functional
[4] = tested on: Schistosoma japonicum; test: Antischistosomal activity against juvenile Schistosoma japonicum assessed as vitality reduction at 50 uM after 48 hrs (reference value: 0%); type: functional
[5] = tested on: Schistosoma japonicum; test: Antischistosomal activity against adult Schistosoma japonicum assessed as worm survival at 100 uM after 48 hrs (reference value: 100%); type: functional
Summary of the method: (§1)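 Five adult male S. japonicum worms recovered 6 weeks post-infection from female ICR Kunming mice, in duplicate dishes of bicarbonate-buffered DMEM with 20% newborn calf serum, penicillin, streptomycin and amphotericin B. Compound diluted from DMSO stock; DMSO control. Kept at 37 °C, 5% CO2, observed daily by stereomicroscope. Survival% = surviving/total worms × 100.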

[6] = tested on: Schistosoma japonicum; test: Antischistosomal activity against adult Schistosoma japonicum assessed as vitality reduction at 50 uM after 48 hrs (reference value: 0%); type: functional
[7] = tested on: Schistosoma japonicum; test: Antischistosomal activity against adult Schistosoma japonicum assessed as worm survival at 50 uM after 24 hrs (reference value: 100%); type: functional
Summary of the method: as §1

[8] = tested on: Schistosoma japonicum; test: Antischistosomal activity against juvenile Schistosoma japonicum assessed as vitality reduction at 50 uM after 24 hrs (reference value: 0%); type: functional
[9] = tested on: Schistosoma japonicum; test: Antischistosomal activity against adult Schistosoma japonicum assessed as vitality reduction at 100 uM after 24 hrs (reference value: 0%); type: functional
[10] = tested on: Schistosoma japonicum; test: Antischistosomal activity against adult Schistosoma japonicum assessed as vitality reduction at 50 uM after 72 hrs (reference value: 0%); type: functional
[11] = tested on: Schistosoma japonicum; test: Antischistosomal activity against adult Schistosoma japonicum assessed as worm survival at 50 uM after 72 hrs (reference value: 100%); type: functional
Summary of the method: as §1

[12] = tested on: Schistosoma japonicum; test: Antischistosomal activity against adult Schistosoma japonicum assessed as worm survival at 50 uM after 48 hrs (reference value: 100%); type: functional
Summary of the method: as §1

[13] = tested on: Schistosoma japonicum; test: Antischistosomal activity against juvenile Schistosoma japonicum assessed as worm survival at 50 uM after 72 hrs (reference value: 100%); type: functional
Summary of the method: (§2)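 Nine juvenile S. japonicum worms recovered 17 days post-infection from female ICR Kunming mice, in duplicate dishes of bicarbonate-buffered DMEM with 20% newborn calf serum plus penicillin, streptomycin and amphotericin B. Compound diluted from DMSO stock. Held at 37 °C, 5% CO2, with daily stereomicroscope scoring. Survival% = surviving/total worms × 100.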

[14] = tested on: Schistosoma japonicum; test: Antischistosomal activity against adult Schistosoma japonicum assessed as worm survival at 100 uM after 72 hrs (reference value: 100%); type: functional
Summary of the method: as §1

[15] = tested on: Schistosoma japonicum; test: Antischistosomal activity against juvenile Schistosoma japonicum assessed as vitality reduction at 50 uM after 72 hrs (reference value: 0%); type: functional
[16] = tested on: Schistosoma japonicum; test: Antischistosomal activity against adult Schistosoma japonicum assessed as worm survival at 100 uM after 24 hrs (reference value: 100%); type: functional
Summary of the method: as §1

[17] = tested on: Schistosoma japonicum; test: Antischistosomal activity against juvenile Schistosoma japonicum assessed as worm survival at 50 uM after 24 hrs (reference value: 100%); type: functional
Summary of the method: as §2

[18] = tested on: Schistosoma japonicum; test: Antischistosomal activity against juvenile Schistosoma japonicum assessed as worm survival at 50 uM after 48 hrs (reference value: 100%); type: functional
Summary of the method: as §2

[19] = tested on: Schistosoma japonicum; test: Antischistosomal activity against adult Schistosoma japonicum assessed as vitality reduction at 100 uM after 48 hrs (reference value: 0%); type: functional
[20] = tested on: Schistosoma japonicum; test: Antischistosomal activity against adult Schistosoma japonicum assessed as vitality reduction at 80 uM after 48 hrs (reference value: 0%); type: functional
[21] = tested on: Schistosoma japonicum; test: Antischistosomal activity against adult Schistosoma japonicum assessed as worm survival at 80 uM after 24 hrs (reference value: 100%); type: functional
Summary of the method: as §1

[22] = tested on: Schistosoma japonicum; test: Antischistosomal activity against adult Schistosoma japonicum assessed as vitality reduction at 80 uM after 72 hrs (reference value: 0%); type: functional
[23] = tested on: Schistosoma japonicum; test: Antischistosomal activity against adult Schistosoma japonicum assessed as worm survival at 80 uM after 48 hrs (reference value: 100%); type: functional
Summary of the method: as §1

[24] = tested on: Schistosoma japonicum; test: Antischistosomal activity against adult Schistosoma japonicum assessed as worm survival at 80 uM after 72 hrs (reference value: 100%); type: functional
Summary of the method: as §1

[25] = tested on: Schistosoma japonicum; test: Antischistosomal activity against adult Schistosoma japonicum assessed as vitality reduction at 80 uM after 24 hrs (reference value: 0%); type: functional

Structure (SMILES)	inhibition in vivo at 200 mg/kg [1] [%]	inhibition at 50 µM [2] [%]	inhibition at 100 µM [3] [%]	inhibition at 50 µM [4] [%]	survival at 100 µM [5] [%]	inhibition at 50 µM [6] [%]	survival at 50 µM [7] [%]	inhibition at 50 µM [8] [%]	inhibition at 100 µM [9] [%]	inhibition at 50 µM [10] [%]	survival at 50 µM [11] [%]	survival at 50 µM [12] [%]	survival at 50 µM [13] [%]	survival at 100 µM [14] [%]	inhibition at 50 µM [15] [%]	survival at 100 µM [16] [%]	survival at 50 µM [17] [%]	survival at 50 µM [18] [%]	inhibition at 100 µM [19] [%]	inhibition at 80 µM [20] [%]	also measured
O=C1CCC(C(=O)N2CC(=O)N3CCc4ccccc4[C@@H]3C2)C1 (stereo not given in full)	44.1	15.5	11.1	38.3	100	0	100	38.3	13.3	6.7	100	100	88.3	100	50.6	100	100	100	11.1		
O=C1CCC(C(=O)N2CC(=O)N3CCc4ccccc4C3C2)CC1 (racemic)	27.7	40	55.3	34.6	100	64.5	100	35.8	46.7	66.7	100	100	69.2	100	34.6	100	69.2	69.2	60	64.5	survival at 80 µM [21]: 100%; inhibition at 80 µM [22]: 66.7%; survival at 80 µM [23]: 100%; survival at 80 µM [24]: 100%; inhibition at 80 µM [25]: 48.9%
O=C1CCC(C(=O)N2CC(=O)N3CCc4ccccc4[C@@H]3C2)CC1	60	73.3	77.8	64.2	60	60	60	60.5	86.7	55.5	100	80	44.1	60	66.7	40	51.6	48.3	82.2	69.3	survival at 80 µM [21]: 60%; inhibition at 80 µM [22]: 60%; survival at 80 µM [23]: 100%; survival at 80 µM [24]: 100%; inhibition at 80 µM [25]: 82%
O=C1CC(C(=O)N2CC(=O)N3CCc4ccccc4[C@@H]3C2)C1	41	17.8	22.7	37	100	15.5	100	32.1	24.5	15.3	100	100	100	100	38.3	100	100	100	22		
O=C1CCC(C(=O)N2CC(=O)N3CCc4ccccc4C3C2)C1 (racemic)	37.4	0	8.7	55.6	100	0	100	55.6	17.8	0	100	100	54.2	100	54.3	100	54.2	54.2	13.3	13.3	survival at 80 µM [21]: 100%; inhibition at 80 µM [22]: 0%; survival at 80 µM [23]: 100%; survival at 80 µM [24]: 100%; inhibition at 80 µM [25]: 23.3%
O=C1CC(C(=O)N2CC(=O)N3CCc4ccccc4[C@H]3C2)C1	19	4.5	8.9	30.9	100	0	100	30.9	6.7	0	100	100	88.3	100	34.6	100	88.3	88.3	8.7		
O=C1CC(C(=O)N2CC(=O)N3CCc4ccccc4C3C2)C1 (racemic)	7.7	13.3	10	35.8	100	0	100	35.8	6.7	0	100	100	82.5	100	37	100	82.5	82.5	10		
O=C(C1CCCCC1)N1CC(=O)N2CCc3ccccc3C2C1 (stereo not given) [PRAZIQUANTEL]	19.9																				
O=C1CCC(C(=O)N2CC(=O)N3CCc4ccccc4[C@H]3C2)C1 (stereo not given in full)	24.6	4.5	15.3	45.7	100	0	100	45.7	16	0	100	100	85	100	53.1	100	100	100	15.5		
O=C1CCC(C(=O)N2CC(=O)N3CCc4ccccc4[C@H]3C2)CC1	18	0	15.5	29.6	100	0	100	29.6	8.7	0	100	100	88.3	100	29.6	100	88.3	88.3	15.3		
